In ChEMBL document CHEMBL2375213, “Synthesis and anticancer activity of novel spiro-isoxazoline and spiro-isoxazolidine derivatives of α-santonin” (Eur J Med Chem, 2013):
pIC50: −log10 of the molar value.

How the values were obtained:
[1] = tested on: HCT-116; test: Antiproliferative activity against human HCT116 cells after 48 hrs by sulforhodamine B assay; type: functional, cell-based; details: HCT-116, 48 h
[2] = tested on: MCF7; test: Antiproliferative activity against human MCF7 cells after 48 hrs by sulforhodamine B assay; type: functional, cell-based; details: MCF7, 48 h
[3] = tested on: A549; test: Antiproliferative activity against human A549 cells after 48 hrs by sulforhodamine B assay; type: functional, cell-based; details: A549, 48 h
[4] = tested on: HEp-2; test: Antiproliferative activity against human Hep2 cells after 48 hrs by sulforhodamine B assay; type: functional, cell-based; details: HEp-2, 48 h
[5] = tested on: THP-1; test: Antiproliferative activity against human THP1 cells after 48 hrs by sulforhodamine B assay; type: functional, cell-based; details: THP-1, 48 h
[6] = tested on: PC-3; test: Antiproliferative activity against human PC3 cells after 48 hrs by sulforhodamine B assay; type: functional, cell-based; details: PC-3, 48 h
[7] = tested on: PC-3; test: Cell cycle arrest in human PC3 cells assessed as accumulation at G0/G1 phase at 5 uM after 24 hrs by propidium iodide staining-based FACS flow cytometric analysis (reference value: 68.2%); type: functional
Outline: (§1)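 PC-3 cells (1×10^6/well) exposed 24 h to test agent at 1, 5 or 10 μM. Cells washed twice in ice-cold PBS, fixed in 70% ethanol for 30 min, then treated with RNase A (0.1 mg/mL, 37 °C, 30 min). Propidium iodide staining 30 min on ice in the dark. DNA content read by flow cytometry with 488 nm excitation and doublet discrimination, 10,000 events.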

[8] = tested on: PC-3; test: Cell cycle arrest in human PC3 cells assessed as accumulation at M phase at 5 uM after 24 hrs by propidium iodide staining-based FACS flow cytometric analysis (reference value: 3%); type: functional; outline: as §1
[9] = tested on: PC-3; test: Cell cycle arrest in human PC3 cells assessed as accumulation at S phase at 5 uM after 24 hrs by propidium iodide staining-based FACS flow cytometric analysis (reference value: 8.5%); type: functional; outline: as §1
[10] = tested on: PC-3; test: Cell cycle arrest in human PC3 cells assessed as accumulation at subG1 phase at 5 uM after 24 hrs by propidium iodide staining-based FACS flow cytometric analysis (reference value: 13.1%); type: functional; outline: as §1

Compound | pIC50 [1] | pIC50 [2] | pIC50 [3] | pIC50 [4] | pIC50 [5] | pIC50 [6] | Activity [7] [%] | Activity [8] [%] | Activity [9] [%] | Activity [10] [%]
CC1=C2[C@H]3OC(=O)C4(C[C@H](c5cc(F)cc(F)c5)N(c5ccccc5)O4)[C@@H]3CC[C@@]2(C)C=CC1=O (stereo partly specified) | 7.05 | 7.05 | 4.00 | 4.00 | 4.60 | 6.15 | – | – | – | –
COc1ccc(C2=NOC3(C2)C(=O)O[C@@H]2C4=C(C)C(=O)C=C[C@]4(C)CC[C@H]23)cc1Br (stereo partly specified) | 4.30 | 4.00 | 4.00 | 4.00 | 4.68 | 4.00 | – | – | – | –
O=c1[nH]cc(F)c(=O)[nH]1 [FLUOROURACIL] | – | – | 5.31 | 5.35 | 6.00 | 5.66 | – | – | – | –
COc1ccc([C@@H]2CC3(ON2c2ccccc2)C(=O)O[C@@H]2C4=C(C)C(=O)C=C[C@]4(C)CC[C@H]23)cc1Br (stereo partly specified) | 4.35 | 4.30 | 5.57 | 4.00 | 4.00 | 7.00 | – | – | – | –
CO[C@@]12[C@H](COC(N)=O)C3=C(C(=O)C(C)=C(N)C3=O)N1C[C@@H]1N[C@@H]12 [MITOMYCIN] | 6.30 | – | – | – | – | – | – | – | – | –
CC1=C2[C@H]3OC(=O)C4(CC(c5ccc(Br)c(F)c5)=NO4)[C@@H]3CC[C@@]2(C)C=CC1=O (stereo partly specified) | 4.82 | 6.05 | 5.51 | 4.48 | 6.22 | 5.70 | – | – | – | –
CC1=C2[C@H]3OC(=O)C4(C[C@@H](c5cc(Cl)ccc5Cl)N(c5ccccc5)O4)[C@@H]3CC[C@@]2(C)C=CC1=O (stereo partly specified) | 4.00 | 6.30 | 4.26 | 6.22 | 5.41 | 6.05 | – | – | – | –
CC1=C2[C@H]3OC(=O)C4(CC(c5c(Cl)cccc5Cl)=NO4)[C@@H]3CC[C@@]2(C)C=CC1=O (stereo partly specified) | 5.00 | 4.57 | 4.00 | 4.82 | 4.00 | 4.00 | – | – | – | –
CC1=C2[C@H]3OC(=O)C4(C[C@@H](c5ccc(F)c(Br)c5)N(c5ccccc5)O4)[C@@H]3CC[C@@]2(C)C=CC1=O (stereo partly specified) | 5.37 | 6.15 | 4.00 | 4.00 | 5.57 | 6.10 | – | – | – | –
CC[C@@]1(O)C(=O)OCc2c1cc1n(c2=O)Cc2cc3ccccc3nc2-1 [CAMPTOTHECIN] | – | – | – | – | – | – | 30.17 | 4.76 | 4.94 | 60.44
CC1=C2[C@H]3OC(=O)C4(C[C@@H](c5cccc([N+](=O)[O-])c5)N(c5ccccc5)O4)[C@@H]3CC[C@@]2(C)C=CC1=O (stereo partly specified) | 4.32 | 4.64 | 5.00 | 4.00 | 4.38 | 6.05 | – | – | – | –
CC1=C2[C@H]3OC(=O)C4(C[C@@H](c5cc(F)cc(F)c5)N(c5ccccc5)O4)[C@@H]3CC[C@@]2(C)C=CC1=O (stereo partly specified) | 4.55 | 5.41 | 4.85 | 4.00 | 6.10 | 5.85 | – | – | – | –
CC1=C2[C@H]3OC(=O)C4(CC(c5ccc(Br)cc5)=NO4)[C@@H]3CC[C@@]2(C)C=CC1=O (stereo partly specified) | 4.00 | 7.00 | 4.24 | 4.00 | 4.00 | 4.00 | – | – | – | –
CC1=C2[C@H]3OC(=O)C4(C[C@H](c5ccc(F)c(Br)c5)N(c5ccccc5)O4)[C@@H]3CC[C@@]2(C)C=CC1=O (stereo partly specified) | 4.00 | 6.70 | 4.72 | 5.43 | 5.64 | 6.05 | – | – | – | –
COc1ccc([C@H]2CC3(ON2c2ccccc2)C(=O)O[C@@H]2C4=C(C)C(=O)C=C[C@]4(C)CC[C@H]23)cc1Br (stereo partly specified) | 4.00 | 4.00 | 5.07 | 4.00 | 4.00 | 7.00 | – | – | – | –
CC1=C2[C@H]3OC(=O)C4(CC(c5ccc(O)cc5)=NO4)[C@@H]3CC[C@@]2(C)C=CC1=O (stereo partly specified) | 5.09 | 4.00 | 5.42 | 4.40 | 4.00 | 4.26 | – | – | – | –
CC1=C2[C@H]3OC(=O)C4(CC(c5cc(F)cc(F)c5)=NO4)[C@@H]3CC[C@@]2(C)C=CC1=O (stereo partly specified) | 4.00 | 6.30 | 5.09 | 4.00 | 6.40 | 5.66 | – | – | – | –

Compound | pIC50 [1] | pIC50 [2] | pIC50 [3] | pIC50 [4] | pIC50 [5] | pIC50 [6] | Activity [7] [%] | Activity [8] [%] | Activity [9] [%] | Activity [10] [%]
CC1=C2[C@H]3OC(=O)C4(C[C@H](c5ccc([N+](=O)[O-])cc5)N(c5ccccc5)O4)[C@@H]3CC[C@@]2(C)C=CC1=O (stereo partly specified) | 4.00 | 6.15 | 4.18 | 4.85 | 7.00 | 6.30 | – | – | – | –
CC1=C2[C@H]3OC(=O)C4(C[C@@H](c5ccc([N+](=O)[O-])cc5)N(c5ccccc5)O4)[C@@H]3CC[C@@]2(C)C=CC1=O (single isomer, unassigned) | 4.00 | 6.05 | 4.18 | 4.00 | 7.00 | 6.22 | – | – | – | –
COc1cccc2c1C(=O)c1c(O)c3c(c(O)c1C2=O)C[C@@](O)(C(=O)CO)C[C@@H]3O[C@H]1C[C@H](N)[C@H](O)[C@H](C)O1 [DOXORUBICIN] | – | 6.30 | – | – | – | 5.22 | – | – | – | –
COc1ccc(C2=NOC3(C2)C(=O)O[C@@H]2C4=C(C)C(=O)C=C[C@]4(C)CC[C@H]23)cc1 (stereo partly specified) | 4.28 | 7.70 | 6.70 | 4.00 | 5.10 | 4.00 | – | – | – | –
CC1=C2[C@H]3OC(=O)C4(C[C@@H](c5cccc6ccccc56)N(c5ccccc5)O4)[C@@H]3CC[C@@]2(C)C=CC1=O (stereo partly specified) | 4.00 | 4.09 | 5.48 | 4.00 | 4.23 | 6.15 | – | – | – | –
CC1=C2[C@H]3OC(=O)C4(C[C@H](c5cc(Cl)ccc5Cl)N(c5ccccc5)O4)[C@@H]3CC[C@@]2(C)C=CC1=O (stereo partly specified) | 4.49 | 7.00 | 4.11 | 4.00 | 6.70 | 6.15 | – | – | – | –
CC1=C2[C@H]3OC(=O)C4(CC(c5ccc6ccccc6c5)=NO4)[C@@H]3CC[C@@]2(C)C=CC1=O (stereo partly specified) | 4.00 | 4.52 | 5.54 | 4.00 | 6.40 | 6.22 | – | – | – | –
CC1=C2[C@H]3OC(=O)C4(CC(c5cccc(F)c5)=NO4)[C@@H]3CC[C@@]2(C)C=CC1=O (stereo partly specified) | 4.00 | 6.40 | 6.15 | 4.00 | 4.00 | 4.00 | – | – | – | –
CC1=C2[C@H]3OC(=O)C4(CC(c5ccc(F)cc5)=NO4)[C@@H]3CC[C@@]2(C)C=CC1=O (stereo partly specified) | 4.00 | 4.00 | 4.21 | 4.00 | 4.00 | 4.00 | – | – | – | –
CC1=C2[C@H]3OC(=O)C4(CC(c5ccccc5Cl)=NO4)[C@@H]3CC[C@@]2(C)C=CC1=O (stereo partly specified) | 4.00 | 6.30 | 5.23 | 5.14 | 6.70 | 6.05 | – | – | – | –
CC1=C2[C@H]3OC(=O)C4(CC(c5cc(Cl)ccc5Cl)=NO4)[C@@H]3CC[C@@]2(C)C=CC1=O (stereo partly specified) | 4.21 | 4.41 | 4.00 | 4.00 | 4.00 | 4.00 | – | – | – | –
CC1=C2[C@H]3OC(=O)C4(CC(c5c6ccccc6cc6ccccc56)=NO4)[C@@H]3CC[C@@]2(C)C=CC1=O (stereo partly specified) | 4.35 | 6.70 | 4.35 | 4.30 | 6.10 | 6.52 | – | – | – | –
CC1=C2[C@H]3OC(=O)C4(CC(c5ccccc5)=NO4)[C@@H]3CC[C@@]2(C)C=CC1=O (stereo partly specified) | 4.00 | 4.00 | 4.00 | 4.00 | 4.00 | 4.11 | – | – | – | –
CC1=C2[C@H]3OC(=O)C4(CC(c5ccc([N+](=O)[O-])cc5)=NO4)[C@@H]3CC[C@@]2(C)C=CC1=O (stereo partly specified) | 4.26 | 4.25 | 4.00 | 4.00 | 4.00 | 4.00 | – | – | – | –
CC1=C2[C@H]3OC(=O)C4(C[C@H](c5cccc6ccccc56)N(c5ccccc5)O4)[C@@H]3CC[C@@]2(C)C=CC1=O (stereo partly specified) | 4.00 | 4.85 | 5.85 | 4.00 | 4.00 | 6.22 | – | – | – | –
CC1=C2[C@H]3OC(=O)C4(C[C@H](c5cccc([N+](=O)[O-])c5)N(c5ccccc5)O4)[C@@H]3CC[C@@]2(C)C=CC1=O (stereo partly specified) | 4.00 | 4.85 | 4.09 | 4.00 | 4.00 | 6.52 | – | – | – | –
CC1=C2[C@H]3OC(=O)C4(CC(c5ccc(Cl)cc5Cl)=NO4)[C@@H]3CC[C@@]2(C)C=CC1=O (stereo partly specified) | 4.54 | 4.02 | 4.89 | 4.54 | 4.46 | 4.59 | – | – | – | –
